Several values for one entry are separate records, joined by “and”; a condition that tells them apart may be missing. Identical values can stand only once.
Assays:
Format in all cases: functional
Mus musculus [1] = test: Topical Antiinflammatory activity was measured in the TPA induced mouse ear edema assay at 300 ugm/mouse.
Procedure, shortened: (§1)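 Mouse ear edema induced by topical TPA at 8.8 nmol/mouse, with the test steroid applied topically to the ear.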

Mus musculus [2] = test: Systemic Antiinflammatory activity was measured in the TPA induced mouse ear edema assay at 300 ugm/mouse.
Procedure, shortened: (§2)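 Systemic absorption was assessed by the contralateral ear assay. Ear edema was induced with TPA (8.8 nmol/mouse) and scored on the ear opposite the one receiving the topical corticoid.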

Mus musculus [3] = test: Topical Antiinflammatory activity was measured in the TPA induced mouse ear edema assay at 200 ug/mouse.; procedure, shortened: as §1
Mus musculus [4] = test: Systemic Antiinflammatory activity was measured in the TPA induced mouse ear edema assay at 200 ug/mouse.; procedure, shortened: as §2
Mus musculus [5] = test: Systemic Antiinflammatory activity was measured in the TPA induced mouse ear edema assay at 50 ug/mouse; procedure, shortened: as §2
Mus musculus [6] = test: ED100 of was measured in the TPA induced mouse ear edema assay.; procedure, shortened: as §1
Mus musculus [7] = species on record: Mus musculus; test: Percentage systemic effect to assess the degree of absorption was measured at 50 ug/mouse
Procedure, shortened: (§3)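 Systemic effect was measured after repeated topical high-dose applications to the mouse ear. Thymic involution was read as loss of thymus weight (n = 6). Adrenal suppression was read as inhibition of the stress-induced rise in plasma cortisol (n = 6).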

Mus musculus [8] = test: Topical Antiinflammatory activity was measured in the TPA induced mouse ear edema assay at 50 ug/mouse.; procedure, shortened: as §1
Mus musculus [9] = test: Topical Antiinflammatory activity was measured in the TPA induced mouse ear edema assay at 100 ug/mouse.; procedure, shortened: as §1
Mus musculus [10] = test: Systemic Antiinflammatory activity was measured in the TPA induced mouse ear edema assay at 100 ug/mouse.; procedure, shortened: as §2
Mus musculus [11] = species on record: Mus musculus; test: Atrophogenicity potency was observed in mouse at given dose at 300 ugm/mouse.
Mus musculus [12] = species on record: Mus musculus; test: Skin thickness of mouse was measured at 300 ugm/mouse.
Mus musculus [13] = species on record: Mus musculus; test: Percentage systemic effect to assess the degree of absorption was measured at 100 ug/mouse.; procedure, shortened: as §3
Mus musculus [14] = species on record: Mus musculus; test: Percentage systemic effect to assess the degree of absorption was measured at 200 ug/mouse.; procedure, shortened: as §3
Mus musculus [15] = species on record: Mus musculus; test: Skin thickness of mouse was measured at 200 ug/mouse
Mus musculus [16] = test: Systemic Antiinflammatory activity was measured in the TPA induced mouse ear edema assay at 40 ugm/mouse.; procedure, shortened: as §2
Mus musculus [17] = species on record: Mus musculus; test: Percentage systemic effect to assess the degree of absorption was measured at 10 ug/mouse.; procedure, shortened: as §3
Mus musculus [18] = test: Topical Antiinflammatory activity was measured in the TPA induced mouse ear edema assay at 10 ug/mouse.; procedure, shortened: as §1
Mus musculus [19] = species on record: Mus musculus; test: Atrophogenicity potency was observed in mouse at 200 ug/mouse.
Mus musculus [20] = test: Systemic Antiinflammatory activity was measured in the TPA induced mouse ear edema assay at 10 ug/mouse.; procedure, shortened: as §2
Mus musculus [21] = test: Topical Antiinflammatory activity was measured in the TPA induced mouse ear edema assay at 40 ugm/mouse.; procedure, shortened: as §1
Mus musculus [22] = species on record: Mus musculus; test: Percentage systemic effect to assess the degree of absorption was measured 40 ugm/mouse.; procedure, shortened: as §3
Mus musculus [23] = species on record: Mus musculus; test: Percentage systemic effect to assess the degree of absorption was measured at 50 ug/mouse.; procedure, shortened: as §3
Mus musculus [24] = test: Systemic Antiinflammatory activity was measured in the TPA induced mouse ear edema assay at 50 ug/mouse.; procedure, shortened: as §2
Mus musculus [25] = species on record: Mus musculus; test: Percentage systemic effect to assess the degree of absorption was measured at 300 ugm/mouse.; procedure, shortened: as §3
Mus musculus [26] = species on record: Mus musculus; test: Percentage systemic effect to assess the degree of absorption was measured at 40 ugm/mouse.; procedure, shortened: as §3
Mus musculus [27] = test: Topical Antiinflammatory activity was measured in the TPA induced mouse ear edema assay at 25 ug/mouse.; procedure, shortened: as §1
Mus musculus [28] = test: Topical Antiinflammatory activity was measured in the TPA induced mouse ear edema assay at 2.5 ug/mouse.; procedure, shortened: as §1
Mus musculus [29] = test: Systemic Antiinflammatory activity was measured in the TPA induced mouse ear edema assay at 25 ug/mouse; procedure, shortened: as §2
Mus musculus [30] = test: Systemic Antiinflammatory activity was measured in the TPA induced mouse ear edema assay at 75 ug/mouse; procedure, shortened: as §2
Mus musculus [31] = test: Systemic Antiinflammatory activity was measured in the TPA induced mouse ear edema assay at 2.5 ug/mouse; procedure, shortened: as §2
Mus musculus [32] = species on record: Mus musculus; test: Percentage systemic effect to assess the degree of absorption was measured 25 ug/mouse; procedure, shortened: as §3
Mus musculus [33] = species on record: Mus musculus; test: Percentage systemic effect to assess the degree of absorption was measured 75 ug/mouse; procedure, shortened: as §3
Mus musculus [34] = species on record: Mus musculus; test: Atrophogenicity potency was observed in mouse at 75 ug/mouse.
Mus musculus [35] = test: Topical Antiinflammatory activity was measured in the TPA induced mouse ear edema assay at 75 ug/mouse.; procedure, shortened: as §1
Mus musculus [36] = species on record: Mus musculus; test: Skin thickness of mouse was measured at 75 ug/mouse
Mus musculus [37] = species on record: Mus musculus; test: Percentage systemic effect to assess the degree of absorption was measured at 2.5 ug/mouse; procedure, shortened: as §3
Mus musculus [38] = species on record: Mus musculus; test: Skin thickness of mouse was measured at 75 ug/mouse.
Mus musculus [39] = species on record: Mus musculus; test: Percentage systemic effect to assess the degree of absorption was measured at 75 ug/mouse; procedure, shortened: as §3

Compound: CCCC(=O)O[C@@H]1[C@H](O)[C@@]2(Br)C(CCC3=CC(=O)C=C[C@@]32C)[C@@H]2C[C@H](C)[C@](OC(=O)CC)(C(=O)COC(=O)CC)[C@@]12C (stereo partly drawn)
- Potency (Mus musculus [1]): 68%
- Potency (Mus musculus [2]): 0%

Compound: CCC(=O)OCC(=O)[C@@]1(OC(=O)CC)[C@@H](C)C[C@H]2C3CCC4=CC(=O)C=C[C@]4(C)[C@@]3(Cl)[C@@H](O)[C@@H](OC(=O)CC)[C@@]21C (stereo partly drawn)
- Potency (Mus musculus [3]): 71%
- Potency (Mus musculus [4]): 0%
- Potency (Mus musculus [5]): 0%
- ED100 (Mus musculus [6]): 400 µg
- Potency (Mus musculus [1]): 84%
- Systemic effect (Mus musculus [7]): 4% and 5%
- Potency (Mus musculus [8]): 47%
- Potency (Mus musculus [9]): 53%
- Potency (Mus musculus [10]): 0%
- Potency (Mus musculus [11]): 0.1%
- Potency (Mus musculus [2]): 0%
- Skin thickness (Mus musculus [12]): 16.5
- Systemic effect (Mus musculus [13]): 5%
- Systemic effect (Mus musculus [14]): 0% and 6%

Compound: CCC(=O)OCC(=O)[C@@]1(OC(=O)CC)[C@@H](C)C[C@H]2C3CCC4=CC(=O)C=C[C@]4(C)[C@@]3(Br)[C@@H](O)[C@@H](OC(=O)CC)[C@@]21C (stereo partly drawn)
- Potency (Mus musculus [3]): 70%
- Potency (Mus musculus [4]): 0%
- Potency (Mus musculus [5]): 0%
- ED100 (Mus musculus [6]): 325 µg
- Potency (Mus musculus [1]): 96%
- Systemic effect (Mus musculus [7]): 2%
- Potency (Mus musculus [8]): 36%
- Potency (Mus musculus [9]): 45%
- Potency (Mus musculus [10]): 0%
- Potency (Mus musculus [2]): 0%
- Systemic effect (Mus musculus [13]): 6%
- Systemic effect (Mus musculus [14]): 2% and 0%

Compound: CCC(=O)OCC(=O)[C@@]1(OC(=O)CC)[C@@H](C)C[C@H]2C3CCC4=CC(=O)C=C[C@]4(C)[C@@]3(Br)[C@@H](O)[C@@H](OC(=O)c3ccco3)[C@@]21C (stereo partly drawn)
- Potency (Mus musculus [1]): 69%
- Potency (Mus musculus [2]): 0%

Compound: CCC(=O)OCC(=O)[C@@]1(OC(=O)CC)[C@@H](C)C[C@H]2C3CCC4=CC(=O)C=C[C@]4(C)[C@@]3(Br)[C@@H](O)[C@@H](OC(=O)c3ccccc3)[C@@]21C (stereo partly drawn)
- Potency (Mus musculus [1]): 84%
- Potency (Mus musculus [2]): 0%

Compound: CCC(=O)OCC(=O)[C@@]1(OC(=O)CC)[C@@H](C)C[C@H]2C3CCC4=CC(=O)C=C[C@]4(C)[C@@]3(Cl)[C@@H](O)[C@@H](O)[C@@]21C (stereo partly drawn)
- Skin thickness (Mus musculus [15]): 13.92
- ED100 (Mus musculus [6]): 160 µg
- Potency (Mus musculus [16]): 5%
- Systemic effect (Mus musculus [17]): 4% and 2%
- Potency (Mus musculus [9]): 81%
- Potency (Mus musculus [18]): 41%
- Potency (Mus musculus [10]): 21%
- Potency (Mus musculus [19]): 15.7%
- Systemic effect (Mus musculus [13]): 5% and 14%
- Potency (Mus musculus [20]): 0%
- Potency (Mus musculus [21]): 67%
- Systemic effect (Mus musculus [22]): 0% and 13%

Compound: CCC(=O)OCC(=O)[C@@]1(OC(=O)CC)[C@@H](C)C[C@H]2C3CCC4=CC(=O)C=C[C@]4(C)[C@@]3(Br)[C@@H](O)[C@@H](O)[C@@]21C (stereo partly drawn)
- Potency (Mus musculus [3]): 91%
- Potency (Mus musculus [4]): 17%
- ED100 (Mus musculus [6]): 325 µg
- Potency (Mus musculus [1]): 99%
- Potency (Mus musculus [8]): 57%
- Potency (Mus musculus [9]): 86%
- Systemic effect (Mus musculus [23]): 7% and 12%
- Potency (Mus musculus [10]): 17%
- Potency (Mus musculus [24]): 16%
- Potency (Mus musculus [2]): 22%
- Systemic effect (Mus musculus [25]): 7% and 15%
- Systemic effect (Mus musculus [13]): 0% and 14%
- Systemic effect (Mus musculus [14]): 7% and 15%

Compound: CCC(=O)OCC(=O)[C@@]1(OC(=O)CC)[C@@H](C)C[C@H]2C3CCC4=CC(=O)C=C[C@]4(C)[C@@]3(F)[C@@H](O)[C@@H](OC(=O)CC)[C@@]21C (stereo partly drawn)
- Potency (Mus musculus [3]): 77%
- Potency (Mus musculus [4]): 0%
- ED100 (Mus musculus [6]): 400 µg
- Systemic effect (Mus musculus [26]): 1% and 6%
- Potency (Mus musculus [16]): 0%
- Systemic effect (Mus musculus [17]): 0%
- Potency (Mus musculus [9]): 69%
- Potency (Mus musculus [18]): 21%
- Potency (Mus musculus [10]): 0%
- Systemic effect (Mus musculus [13]): 4% and 0%
- Potency (Mus musculus [20]): 0%
- Potency (Mus musculus [21]): 50%

Compound: CCC(=O)OCC(=O)[C@@]1(OC(=O)CC)[C@@H](C)C[C@H]2C3CCC4=CC(=O)C=C[C@]4(C)[C@@]3(Br)[C@@H](O)[C@@H](OC(=O)CC(C)C)[C@@]21C (stereo partly drawn)
- Potency (Mus musculus [1]): 54%
- Potency (Mus musculus [2]): 0%

Compound: CCC(=O)OCC(=O)[C@@]1(OC(=O)CC)[C@@H](C)C[C@H]2C3CCC4=CC(=O)C=C[C@]4(C)[C@@]3(F)[C@@H](O)[C@@H](O)[C@@]21C (stereo partly drawn)
- ED100 (Mus musculus [6]): 140 µg
- Potency (Mus musculus [16]): 11%
- Systemic effect (Mus musculus [17]): 9% and 1%
- Potency (Mus musculus [9]): 82%
- Potency (Mus musculus [18]): 46%
- Potency (Mus musculus [10]): 19%
- Systemic effect (Mus musculus [13]): 21% and 30%
- Potency (Mus musculus [20]): 7%
- Potency (Mus musculus [21]): 60%
- Systemic effect (Mus musculus [22]): 13% and 10%

Compound: CCC(=O)OCC(=O)[C@@]1(OC(=O)CC)[C@@H](C)C[C@H]2[C@@H]3CCC4=CC(=O)C=C[C@]4(C)[C@@]3(Cl)[C@@H](O)C[C@@]21C [BECLOMETHASONE DIPROPIONATE]
- Potency (Mus musculus [27]): 78%
- ED100 (Mus musculus [6]): 110 µg
- Potency (Mus musculus [28]): 60%
- Potency (Mus musculus [29]): 40%
- Potency (Mus musculus [30]): 52%
- Potency (Mus musculus [31]): 12%
- Systemic effect (Mus musculus [32]): 52% and 32%
- Systemic effect (Mus musculus [33]): 67% and 36%
- Potency (Mus musculus [34]): 51%
- Potency (Mus musculus [35]): 93%
- Skin thickness (Mus musculus [36]): 8.12

Compound: CCC(=O)OCC(=O)[C@@]1(OC(=O)CC)[C@@H](C)C[C@H]2[C@@H]3CCC4=CC(=O)C=C[C@]4(C)[C@@]3(F)[C@@H](O)C[C@@]21C [BETAMETHASONE DIPROPIONATE]
- Potency (Mus musculus [27]): 76%
- ED100 (Mus musculus [6]): 110 µg
- Potency (Mus musculus [28]): 59%
- Potency (Mus musculus [29]): 30%
- Potency (Mus musculus [30]): 72%
- Potency (Mus musculus [31]): 27%
- Systemic effect (Mus musculus [37]): 30% and 12%
- Skin thickness (Mus musculus [38]): 9.39
- Systemic effect (Mus musculus [39]): 87% and 37%
- Potency (Mus musculus [34]): 43%
- Potency (Mus musculus [35]): 93%

— ChEMBL document CHEMBL1124813, “Synthesis and antiinflammatory activity of novel 12 beta-substituted analogues of betamethasone” (1990)
